From ChEMBL document CHEMBL4270576, “Discovery of a benzenesulfonamide-based dual inhibitor of microsomal prostaglandin E2 synthase-1 and 5-lipoxygenase that favorably modulates lipid mediator biosynthesis in inflammation” (Eur J Med Chem, 2018)

Key:
[1] = molecular target: T1, Polyunsaturated fatty acid 5-lipoxygenase (Homo sapiens) (UniProt P09917); experiment: Inhibition of 5-LO in human M1 macrophages derived from LPS/IFNgamma-polarized human monocyte derived macrophages assessed as effect on 5,6-diHETE level at 3 uM preincubated for 15 mins followed by Escherichia coli (O6:K2:H1) challenge for 90 mins by LC-MS/MS analysis; design: scale not given: the % may be the effect or the level left
T1 sequence (whole entry): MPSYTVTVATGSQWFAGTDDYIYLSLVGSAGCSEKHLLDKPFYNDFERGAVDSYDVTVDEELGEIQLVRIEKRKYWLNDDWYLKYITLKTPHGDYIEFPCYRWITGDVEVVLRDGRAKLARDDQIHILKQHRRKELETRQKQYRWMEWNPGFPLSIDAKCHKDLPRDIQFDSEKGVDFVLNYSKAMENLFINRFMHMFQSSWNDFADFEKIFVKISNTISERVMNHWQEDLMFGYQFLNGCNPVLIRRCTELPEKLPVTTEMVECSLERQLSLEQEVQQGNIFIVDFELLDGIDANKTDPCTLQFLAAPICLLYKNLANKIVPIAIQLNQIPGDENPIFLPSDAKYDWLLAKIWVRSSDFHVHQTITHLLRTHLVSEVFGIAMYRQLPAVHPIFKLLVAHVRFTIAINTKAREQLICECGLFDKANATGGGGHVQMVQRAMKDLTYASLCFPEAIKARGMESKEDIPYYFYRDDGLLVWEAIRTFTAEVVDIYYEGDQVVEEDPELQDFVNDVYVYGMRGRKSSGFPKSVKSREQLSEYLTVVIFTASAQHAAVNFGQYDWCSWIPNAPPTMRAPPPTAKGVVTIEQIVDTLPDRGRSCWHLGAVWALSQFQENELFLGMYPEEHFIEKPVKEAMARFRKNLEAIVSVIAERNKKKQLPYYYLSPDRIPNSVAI
Method in brief: (§1)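 Monocytes differentiated 6 days with GM-CSF (20 ng/ml) in RPMI/10% FCS, then polarized 48 h with LPS 100 ng/ml plus IFN-γ 20 ng/ml (M1). Cells (2 × 10^6) in PBS with 1 mM CaCl2 pre-incubated 15 min at 37 °C with 3 µM compound or 0.1% DMSO, then E. coli O6:K2:H1 (1:50) for 90 min. Methanol with deuterated standards added; SPE; UPLC-MS/MS; expressed as % of vehicle.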

Cyclooxygenase = Cyclooxygenase (Homo sapiens, UniProt P35354+P23219); experiment: Modulation of COX1/2-mediated 11-HEPE level in human M2 macrophages derived from IL4-polarized human monocyte derived macrophages at 3 uM preincubated for 15 mins followed by Escherichia coli (O6:K2:H1) challenge for 90 mins by LC-MS/MS analysis; format: ADME; settings: 1.5 h
Method in brief: (§2)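 Monocytes differentiated 6 days with M-CSF (20 ng/ml), then polarized 48 h with IL-4 20 ng/ml (M2). Cells (2 × 10^6) in PBS/1 mM CaCl2 pre-incubated 15 min at 37 °C with 3 µM compound or 0.1% DMSO, then challenged with E. coli O6:K2:H1 (1:50) for 90 min. Lipid mediators extracted by SPE with deuterated internal standards and quantified by UPLC-MS/MS as % of vehicle.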

[2] = molecular target: T2, Polyunsaturated fatty acid lipoxygenase ALOX15 (Homo sapiens) (UniProt P16050); experiment: Modulation of 15-LO-mediated 7-HDHA level in human M2 macrophages derived from IL4-polarized human monocyte derived macrophages at 3 uM preincubated for 15 mins followed by Escherichia coli (O6:K2:H1) challenge for 90 mins by LC-MS/MS analysis; method in brief: as §2
T2 sequence (whole entry): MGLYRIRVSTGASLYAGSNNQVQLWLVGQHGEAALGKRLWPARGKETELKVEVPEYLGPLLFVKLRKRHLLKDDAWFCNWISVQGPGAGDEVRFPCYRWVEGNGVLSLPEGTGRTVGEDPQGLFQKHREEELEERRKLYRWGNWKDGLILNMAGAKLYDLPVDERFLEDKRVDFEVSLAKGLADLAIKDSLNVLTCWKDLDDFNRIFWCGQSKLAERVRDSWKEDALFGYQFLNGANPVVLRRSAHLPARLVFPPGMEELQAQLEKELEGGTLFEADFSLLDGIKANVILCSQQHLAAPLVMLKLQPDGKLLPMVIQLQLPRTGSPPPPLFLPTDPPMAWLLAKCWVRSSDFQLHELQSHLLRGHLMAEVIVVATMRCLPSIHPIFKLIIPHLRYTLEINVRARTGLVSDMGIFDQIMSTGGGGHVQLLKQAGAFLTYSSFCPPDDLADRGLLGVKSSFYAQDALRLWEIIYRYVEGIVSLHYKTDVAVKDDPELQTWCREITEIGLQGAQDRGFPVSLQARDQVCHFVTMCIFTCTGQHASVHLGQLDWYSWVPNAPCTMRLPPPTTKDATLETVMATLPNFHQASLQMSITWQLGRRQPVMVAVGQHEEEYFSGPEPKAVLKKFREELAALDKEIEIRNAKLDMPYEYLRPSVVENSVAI

Homo sapiens = species on record: Homo sapiens; experiment: Modulation of LO-mediated PD1 level in human M2 macrophages derived from IL4-polarized human monocyte derived macrophages at 3 uM preincubated for 15 mins followed by Escherichia coli (O6:K2:H1) challenge for 90 mins by LC-MS/MS analysis; method in brief: as §2
[3] = molecular target: T2, Polyunsaturated fatty acid lipoxygenase ALOX15 (Homo sapiens); experiment: Modulation of 15-LO-mediated 15-HEPE level in human M2 macrophages derived from IL4-polarized human monocyte derived macrophages at 3 uM preincubated for 15 mins followed by Escherichia coli (O6:K2:H1) challenge for 90 mins by LC-MS/MS analysis; method in brief: as §2
[4] = molecular target: T3, Polyunsaturated fatty acid 5-lipoxygenase (Homo sapiens, UniProt P09917); experiment: Inhibition of recombinant human 5-LO expressed in Escherichia coli BL21 (DE3) using arachidonic acid as substrate preincubated for 10 mins followed by CaCl2 and substrate addition measured after 10 mins by RP-HPLC analysis
T3 sequence (P09917 whole entry): T1 sequence (whole entry)
Method in brief: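 Human recombinant 5-LO from E. coli BL21(DE3), ATP-agarose semi-purified (0.5 µg/ml), pre-incubated with compound or 0.1% DMSO at 4 °C. It was pre-warmed 30 s at 37 °C, then started with 2 mM CaCl2 plus 20 µM AA. Stopped after 10 min with ice-cold methanol; products by RP-HPLC. Residual activity at 10 µM; IC50 from 4-5 concentrations; n=3-4.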

[5] = molecular target: T1, Polyunsaturated fatty acid 5-lipoxygenase (Homo sapiens); experiment: Inhibition of 5-LO in human M1 macrophages derived from LPS/IFNgamma-polarized human monocyte derived macrophages assessed as effect on t-LTB4 level at 3 uM preincubated for 15 mins followed by Escherichia coli (O6:K2:H1) challenge for 90 mins by LC-MS/MS analysis; design: scale not given: the % may be the effect or the level left; method in brief: as §1
[6] = molecular target: T1, Polyunsaturated fatty acid 5-lipoxygenase (Homo sapiens); experiment: Inhibition of 5-LO in human M1 macrophages derived from LPS/IFNgamma-polarized human monocyte derived macrophages assessed as effect on 5-HETE level at 3 uM preincubated for 15 mins followed by Escherichia coli (O6:K2:H1) challenge for 90 mins by LC-MS/MS analysis; design: scale not given: the % may be the effect or the level left; method in brief: as §1

Activity [1]: 13% | Activity (Cyclooxygenase): 107% | Activity [2]: 107% | Activity (Homo sapiens): 110% | Activity [3]: 125% | IC50 [4]: 2300 nM | Activity [5]: 17% | Activity [6]: 35%
SMILES: O=C(O)c1ccc(N(Cc2cccc(OCc3ccccc3)c2)S(=O)(=O)c2ccc(-c3ccccc3)cc2)cc1
